The target in assay [1] is NAD-dependent protein deacylase sirtuin-5, mitochondrial (Homo sapiens, UniProt Q9NXA8). In words: Inhibition of SIRT5 using ZK(suc)A substrate after 1 hr by homogeneous fluorescence assay. An outline of the steps: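 Recombinant Sirt5 reacted with 200 µM succinyl-lysine AMC substrate ZK(s)A and 500 µM NAD+ in pH 8.0 Tris buffer (130 mM NaCl, 3 mM KCl, 1 mM MgCl2, 0.1% PEG8000) with DMSO <2%. Ran 1 h at 37 °C, then trypsin for 2 min at 37 °C. Conversion without inhibitor set to 4–10%. Inhibition calculated against DMSO control, at least two independent runs; IC50 from curve fit.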

For assay [2], the target named is T1, NAD-dependent protein deacetylase sirtuin-2 (Homo sapiens, UniProt Q8IXJ6).
T1 sequence (Q8IXJ6 whole entry): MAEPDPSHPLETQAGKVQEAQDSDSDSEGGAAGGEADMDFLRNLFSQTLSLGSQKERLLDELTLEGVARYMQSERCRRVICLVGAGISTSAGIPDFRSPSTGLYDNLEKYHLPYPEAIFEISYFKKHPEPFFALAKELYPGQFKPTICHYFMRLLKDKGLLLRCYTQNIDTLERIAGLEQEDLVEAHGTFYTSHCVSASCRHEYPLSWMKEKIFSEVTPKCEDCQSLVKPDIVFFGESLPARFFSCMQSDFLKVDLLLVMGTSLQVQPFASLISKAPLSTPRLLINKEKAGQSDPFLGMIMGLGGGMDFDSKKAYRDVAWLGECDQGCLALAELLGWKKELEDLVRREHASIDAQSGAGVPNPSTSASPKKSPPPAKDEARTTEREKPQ
The assay is described as follows: Inhibition of recombinant SIRT2 using ZMAL substrate after 4 hrs by homogeneous fluorescence assay.

Assay [3] addresses T2, NAD-dependent protein deacetylase sirtuin-1 (Homo sapiens, UniProt Q96EB6).
T2 sequence (Q96EB6 whole entry): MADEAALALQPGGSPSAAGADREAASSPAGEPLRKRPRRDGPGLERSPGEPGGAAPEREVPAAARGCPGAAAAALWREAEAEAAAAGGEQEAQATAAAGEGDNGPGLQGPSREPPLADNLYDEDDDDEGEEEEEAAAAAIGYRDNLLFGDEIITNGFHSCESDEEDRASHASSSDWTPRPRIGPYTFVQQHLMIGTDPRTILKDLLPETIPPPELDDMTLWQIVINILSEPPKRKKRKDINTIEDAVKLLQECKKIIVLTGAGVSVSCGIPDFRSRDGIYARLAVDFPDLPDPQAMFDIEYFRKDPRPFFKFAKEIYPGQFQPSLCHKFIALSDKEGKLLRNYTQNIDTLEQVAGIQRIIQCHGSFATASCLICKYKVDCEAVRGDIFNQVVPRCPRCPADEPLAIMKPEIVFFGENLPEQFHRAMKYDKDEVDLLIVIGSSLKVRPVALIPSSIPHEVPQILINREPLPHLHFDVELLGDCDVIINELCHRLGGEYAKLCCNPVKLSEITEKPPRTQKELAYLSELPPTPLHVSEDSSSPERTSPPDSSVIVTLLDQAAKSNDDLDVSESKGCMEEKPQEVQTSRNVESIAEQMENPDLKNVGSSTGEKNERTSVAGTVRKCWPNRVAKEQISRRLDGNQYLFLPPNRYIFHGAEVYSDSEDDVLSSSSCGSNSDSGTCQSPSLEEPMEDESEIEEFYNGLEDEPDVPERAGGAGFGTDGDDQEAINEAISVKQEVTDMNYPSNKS
The assay is described as follows: Inhibition of recombinant SIRT1 using ZMAL substrate after 4 hrs by homogeneous fluorescence assay.

Assay [4] concerns the target T3, NAD-dependent protein deacetylase sirtuin-3, mitochondrial (Homo sapiens) (UniProt Q9NTG7).
T3 sequence (whole entry): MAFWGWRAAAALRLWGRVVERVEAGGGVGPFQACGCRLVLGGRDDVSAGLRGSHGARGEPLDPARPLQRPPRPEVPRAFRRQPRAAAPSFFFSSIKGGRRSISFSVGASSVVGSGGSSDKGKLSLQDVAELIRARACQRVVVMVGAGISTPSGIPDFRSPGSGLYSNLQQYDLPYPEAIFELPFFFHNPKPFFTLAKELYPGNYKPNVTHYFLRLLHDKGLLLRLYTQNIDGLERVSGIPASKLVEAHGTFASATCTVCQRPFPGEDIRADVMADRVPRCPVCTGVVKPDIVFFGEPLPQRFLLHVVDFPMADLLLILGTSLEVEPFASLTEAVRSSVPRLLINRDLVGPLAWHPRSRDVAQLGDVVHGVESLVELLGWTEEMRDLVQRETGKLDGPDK
In words: Inhibition of recombinant SIRT3 using ZMAL substrate at 50 uM after 4 hrs by homogeneous fluorescence assay. An outline of the steps:
(§1)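 Recombinant Sirt1, Sirt2 or Sirt3 incubated with 10.5 µM ZMAL and 500 µM NAD+ in pH 8.0 Tris buffer (137 mM NaCl, 2.7 mM KCl, 1 mM MgCl2) containing 5% DMSO. Ran 4 h at 37 °C, then trypsin developer with 8 mM nicotinamide for 20 min at 37 °C. Fluorescence at Ex 390/Em 460 nm. Conversion without inhibitor held at 10–30%. Inhibition calculated versus DMSO control, at least three independent runs; IC50 by curve fitting.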

In assay [5] the target is T4, NAD-dependent protein deacetylase sirtuin-2 (Homo sapiens) (UniProt Q8IXJ6).
T4 sequence (whole entry): T1 sequence (Q8IXJ6 whole entry)
In words: Inhibition of recombinant SIRT2 using ZMAL substrate at 50 uM after 4 hrs by homogeneous fluorescence assay. An outline of the steps: as §1

For assay [6], the target named is T5, NAD-dependent protein deacetylase sirtuin-3, mitochondrial (Homo sapiens, UniProt Q9NTG7).
T5 sequence (Q9NTG7 whole entry): T3 sequence (whole entry)
The assay is described as follows: Inhibition of recombinant SIRT3 using ZMAL substrate after 4 hrs by homogeneous fluorescence assay.

The source made the active and inactive calls. The rule behind the calls is not given here.

In general, IC50 refers to the point on the concentration scale where inhibition reaches its midpoint. For orientation: inhibition means how much of the control response was suppressed.

Chain of NAD-dependent protein deacylase sirtuin-5, mitochondrial (Q9NXA8 whole entry): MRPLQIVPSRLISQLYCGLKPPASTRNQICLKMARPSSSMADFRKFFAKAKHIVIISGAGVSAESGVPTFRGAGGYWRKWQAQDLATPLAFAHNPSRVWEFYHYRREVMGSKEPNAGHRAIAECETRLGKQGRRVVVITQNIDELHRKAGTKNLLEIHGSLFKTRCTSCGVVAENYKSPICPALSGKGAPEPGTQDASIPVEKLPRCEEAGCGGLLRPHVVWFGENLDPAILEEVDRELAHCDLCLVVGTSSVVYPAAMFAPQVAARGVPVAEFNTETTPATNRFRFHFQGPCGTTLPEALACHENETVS

On to `O=C1NC(=S)NC(=O)C1=Cc1ccc(OCc2ccccc2)cc1`, for which the IC50 was 12.6 µM in assay [1] (read-out: IC50), 9.8 µM in assay [2] and 10.5 µM in assay [3] (read-out: IC50).
Regarding `CCN1C(=O)/C(=C/c2c[nH]c3ccccc23)C(=O)NC1=S`, the concentration for half-maximal inhibition (IC50) in assay [1] (read-out: IC50) is 55.9 µM; in assay [3] (read-out: IC50), 89.3 µM. Also, the inhibition entry in assay [4] is “inactive”. For the same compound, the inhibition in assay [5] amounted to 10%.
On to `COc1ccc2c(C=C3C(=O)NC(=S)NC3=O)cccc2c1`, for which the IC50 in assay [1] (read-out: IC50) was 22.4 µM; in assay [2], 11.7 µM; in assay [3] (read-out: IC50), 6 µM.
In the case of `CCN1C(=O)/C(=C/c2ccc(OCc3ccccc3)cc2)C(=O)NC1=S`, the IC50 came to 12.9 µM in assay [1] (read-out: IC50), 14.4 µM in assay [2] and 53.2 µM in assay [3] (read-out: IC50). Besides, the inhibition in assay [4] amounted to 25%.
Turning to `O=C1NC(=S)NC(=O)C1=Cc1cn(Cc2ccccc2)c2ccccc12`, the IC50 in assay [1] (read-out: IC50) was determined as 16.6 µM; in assay [3] (read-out: IC50), 28.4 µM. The inhibition in assay [5] turned out to be 20%.
Turning to `C=CCN1C(=O)/C(=C/c2ccc(-c3cccc(Cl)c3Cl)o2)C(=O)NC1=S`, the values for the half-inhibitory concentration (IC50) in assay [1] (read-out: IC50), in assay [2] and in assay [3] (read-out: IC50) were 2.3 µM, 9.7 µM and 5.3 µM, respectively. In addition, the inhibition in assay [4] is 41%.
As for `O=C1NC(=S)NC(=O)C1=Cc1ccc(-c2cccc(Cl)c2Cl)o1`, the IC50 in assay [1] (read-out: IC50) amounted to 3.6 µM; in assay [2] it was 10.4 µM; in assay [3] (read-out: IC50), 3.4 µM. Further, the inhibition in assay [4] was determined as 30%.
As for `NC(=O)C1CCCc2c1[nH]c1ccc(Cl)cc21` (stereo not given), the IC50 entry in assay [1] was “Not Active”.
For `O=C1NC(=S)NC(=O)C1=Cc1c[nH]c2ccccc12`, the IC50 in assay [1] (read-out: IC50) amounted to 46.5 µM; in assay [2], 20.3 µM; in assay [3] (read-out: IC50), 5.9 µM. In addition, in assay [4], the inhibition came to 14%.
Regarding `CS(=O)(=O)O.Cn1cc(C2=C(c3cn(CCCSC(=N)N)c4ccccc34)C(=O)NC2=O)c2ccccc21`, the half-maximal inhibitory concentration (IC50) result in assay [1] is given as “Not Active”.
`CN1C(=O)/C(=C/c2c[nH]c3ccccc23)C(=O)NC1=S`: the results for the 50% inhibitory concentration (IC50) in assay [1] (read-out: IC50) and in assay [3] (read-out: IC50) were 27 µM and 42.4 µM, respectively. Besides, the inhibition came to 17% in assay [4] and 20% in assay [5].
With `O=C1CC(c2ccccc2)c2c(ccc3cc(Br)ccc23)O1` (stereo not given), the half-maximal inhibitory concentration (IC50) entry in assay [1] was “Not Active”; in assay [2], 1 µM; in assay [3], “Not Active”; in assay [6], “Not Active”.
Turning to `O=c1[nH]c(=S)[nH]c(-c2ccccc2)c1Cc1c(O)ccc2ccccc12` [CAMBINOL], the IC50 in assay [1] (read-out: IC50) is 42.5 µM.
Turning to `CC(C)c1ccc(C=C2C(=O)NC(=S)NC2=O)cc1`, the IC50 in assay [1] (read-out: IC50) turned out to be 39.4 µM; in assay [2], 14.7 µM; in assay [3] (read-out: IC50), 12.4 µM. For the same compound, the inhibition in assay [4] came out at 13%.
For the compound `O=C1NC(=S)NC(=O)C1=Cc1ccc(-c2ccccc2)cc1`, the results for the IC50 in assay [1] (read-out: IC50), in assay [3] (read-out: IC50) and in assay [6] (read-out: IC50) were 30 µM, 50.5 µM and 40.3 µM, respectively.
In the case of `O=C1NC(=S)NC(=O)C1=Cc1ccc(OCc2ccc(Br)cc2)cc1`, the concentration for half-maximal inhibition (IC50) in assay [1] (read-out: IC50) came to 6.2 µM; in assay [2], 3.4 µM; in assay [3] (read-out: IC50), 9.9 µM.
`COc1cc(C=C2C(=O)NC(=S)NC2=O)ccc1OCc1ccccc1Cl`: the IC50 is 12.4 µM in assay [1] (read-out: IC50), 7.5 µM in assay [2] and 6.7 µM in assay [3] (read-out: IC50).
On to `C=CCN1C(=O)/C(=C/c2ccc(OCc3ccccc3)cc2)C(=O)NC1=S`, for which the IC50 in assay [1] (read-out: IC50) was found to be 67.3 µM; in assay [3] (read-out: IC50), 36.8 µM. The inhibition in assay [4] is 13%. In addition, the inhibition entry in assay [5] was “inactive”.
As for `CC(NC(=O)c1ccccc1/N=C/c1c(O)ccc2ccccc12)c1ccccc1` (stereo not given) [SIRTINOL], in assay [1] (read-out: IC50), the concentration for half-maximal inhibition (IC50) was found to be 48.9 µM. In addition, in assay [4], the inhibition was 24%.
For `CN1C(=O)/C(=C/c2ccc(OCc3ccccc3)cc2)C(=O)NC1=S`, the figures for the half-inhibitory concentration (IC50) in assay [1] (read-out: IC50), in assay [2] and in assay [3] (read-out: IC50) were 17.8 µM, 10 µM and 56.5 µM, respectively. Also, in assay [4], the inhibition was determined as 22%.
As to `Cc1ccc(C(=O)Nc2ccc(S(=O)(=O)O)c3cc(S(=O)(=O)O)cc(S(=O)(=O)O)c23)cc1NC(=O)c1cccc(NC(=O)Nc2cccc(C(=O)Nc3cc(C(=O)Nc4ccc(S(=O)(=O)O)c5cc(S(=O)(=O)O)cc(S(=O)(=O)O)c45)ccc3C)c2)c1` [SURAMIN], the half-inhibitory concentration (IC50) in assay [2] was 1.1 µM; in assay [6], “Not Active”.

Source of the values: ChEMBL document CHEMBL2203031, “Inhibitors of the NAD(+)-Dependent Protein Desuccinylase and Demalonylase Sirt5” (ACS Med Chem Lett, 2012).
